Test results as given in ChEMBL document CHEMBL1147862, “Studies on synthesis and pharmacological activities of 3,6-disubstituted-1,2,4-triazolo[3,4-b]-1,3,4-thiadiazoles and their dihydro analogues” (2007).

Experiments:
Assay type in all cases: functional
Rattus norvegicus [1] = assay: Antiinflammatory activity in Wistar Albino rat assessed as inhibition of carrageenan-induced paw oedema at 20 mg/kg after 2 hrs relative to control
How it was run: (§1)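 Wistar albino rats, 150–200 g, six per group, dosed orally with a 20 mg/kg suspension; control gets 0.1 ml 1% gum acacia. After 30 min, 0.1 ml 1% carrageenan in saline is injected subplantar into the right hind paw. Paw volume is read by plethysmograph at 0–4 h. Inhibition = 100(1 − Vtest/Vcontrol) on mean volume increase.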

Escherichia coli [2] = assay: Antibacterial activity against Escherichia coli at 10 ug/ml by agar plate diffusion technique; details: read-out: IZ
Bacillus subtilis [3] = assay: Antibacterial activity against Bacillus subtilis at 30 ug/ml by agar plate diffusion technique; details: read-out: IZ
Pseudomonas aeruginosa [4] = assay: Antibacterial activity against Pseudomonas aeruginosa at 20 ug/ml by agar plate diffusion technique; details: read-out: IZ
Candida albicans [5] = assay: Antifungal activity against Candida albicans at 10 ug/ml by paper disc method; details: read-out: IZ
Pseudomonas aeruginosa [6] = assay: Antibacterial activity against Pseudomonas aeruginosa at 30 ug/ml by agar plate diffusion technique; details: read-out: IZ
Bacillus subtilis [7] = assay: Antibacterial activity against Bacillus subtilis at 10 ug/ml by agar plate diffusion technique; details: read-out: IZ
Aspergillus niger [8] = assay: Antifungal activity against Aspergillus niger at 20 ug/ml by paper disc method; details: read-out: IZ
Escherichia coli [9] = assay: Antibacterial activity against Escherichia coli at 20 ug/ml by agar plate diffusion technique; details: read-out: IZ
Candida albicans [10] = assay: Antifungal activity against Candida albicans at 30 ug/ml by paper disc method; details: read-out: IZ
Staphylococcus aureus [11] = assay: Antibacterial activity against Staphylococcus aureus at 10 ug/ml by agar plate diffusion technique; details: read-out: IZ
Escherichia coli [12] = assay: Antibacterial activity against Escherichia coli at 30 ug/ml by agar plate diffusion technique; details: read-out: IZ
Rattus norvegicus [13] = assay: Antiinflammatory activity in Wistar Albino rat assessed as inhibition of carrageenan-induced paw oedema at 20 mg/kg after 3 hrs relative to control; how it was run: as §1
Mus musculus [14] = assay: Analgesic activity in Swiss mouse assessed as increase in reaction time at 20 mg/kg, po after 30 mins by Eddy's hot plate technique
How it was run: (§2)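 Swiss mice of either sex, 25–35 g, placed one at a time on a hot plate held at 55 °C. End point is paw licking or jumping, whichever comes first, with a 15 s cut-off to avoid paw injury. Reaction time is recorded and reported as percent increase in reaction time.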

Aspergillus niger [15] = assay: Antifungal activity against Aspergillus niger at 10 ug/ml by paper disc method; details: read-out: IZ
Staphylococcus aureus [16] = assay: Antibacterial activity against Staphylococcus aureus at 30 ug/ml by agar plate diffusion technique; details: read-out: IZ
Staphylococcus aureus [17] = assay: Antibacterial activity against Staphylococcus aureus at 20 ug/ml by agar plate diffusion technique; details: read-out: IZ
Aspergillus niger [18] = assay: Antifungal activity against Aspergillus niger at 30 ug/ml by paper disc method; details: read-out: IZ
Mus musculus [19] = assay: Analgesic activity in Swiss mouse assessed as increase in reaction time at 20 mg/kg, po after 60 mins by Eddy's hot plate technique; how it was run: as §2
Bacillus subtilis [20] = assay: Antibacterial activity against Bacillus subtilis at 20 ug/ml by agar plate diffusion technique; details: read-out: IZ
Rattus norvegicus [21] = assay: Antiinflammatory activity in Wistar Albino rat assessed as inhibition of carrageenan-induced paw oedema at 20 mg/kg after 4 hrs relative to control; how it was run: as §1
Rattus norvegicus [22] = assay: Antiinflammatory activity in Wistar Albino rat assessed as inhibition of carrageenan-induced paw oedema at 20 mg/kg after 1 hr relative to control; how it was run: as §1
Candida albicans [23] = assay: Antifungal activity against Candida albicans at 20 ug/ml by paper disc method; details: read-out: IZ
Mus musculus [24] = assay: Analgesic activity in Swiss mouse assessed as increase in reaction time at 20 mg/kg, po after 90 mins by Eddy's hot plate technique; how it was run: as §2
Pseudomonas aeruginosa [25] = assay: Antibacterial activity against Pseudomonas aeruginosa at 10 ug/ml by agar plate diffusion technique; details: read-out: IZ

Compound | inhibition in vivo at 20 mg/kg (Rattus norvegicus [1]) [%] | zone of inhibition at 10 µg/mL (Escherichia coli [2]) [mm] | zone of inhibition at 30 µg/mL (Bacillus subtilis [3]) [mm] | zone of inhibition at 20 µg/mL (Pseudomonas aeruginosa [4]) [mm] | zone of inhibition at 10 µg/mL (Candida albicans [5]) [mm] | zone of inhibition at 30 µg/mL (Pseudomonas aeruginosa [6]) [mm] | zone of inhibition at 10 µg/mL (Bacillus subtilis [7]) [mm] | zone of inhibition at 20 µg/mL (Aspergillus niger [8]) [mm] | zone of inhibition at 20 µg/mL (Escherichia coli [9]) [mm] | zone of inhibition at 30 µg/mL (Candida albicans [10]) [mm] | zone of inhibition at 10 µg/mL (Staphylococcus aureus [11]) [mm] | zone of inhibition at 30 µg/mL (Escherichia coli [12]) [mm] | inhibition in vivo at 20 mg/kg (Rattus norvegicus [13]) [%] | Activity (Mus musculus [14]) [%] | zone of inhibition at 10 µg/mL (Aspergillus niger [15]) [mm] | zone of inhibition at 30 µg/mL (Staphylococcus aureus [16]) [mm] | zone of inhibition at 20 µg/mL (Staphylococcus aureus [17]) [mm] | zone of inhibition at 30 µg/mL (Aspergillus niger [18]) [mm] | Activity (Mus musculus [19]) [%] | zone of inhibition at 20 µg/mL (Bacillus subtilis [20]) [mm] | other results
COc1ccc(Cc2nnc3sc(-c4cc(-c5ccccc5)nc5ccccc45)nn23)cc1OC | 18.7 | 6.08 | 15.9 | 10.8 | 5.82 | 16 | 5.76 | 11.5 | 11.3 | 17.9 | 5.12 | 16.9 | 20.2 | 5.36 | 6.14 | 16.7 | 10.3 | 16.7 | 17.26 | 10.2 | inhibition in vivo at 20 mg/kg (Rattus norvegicus [21]): 22.2%; inhibition in vivo at 20 mg/kg (Rattus norvegicus [22]): 12.3%; zone of inhibition at 20 µg/mL (Candida albicans [23]): 11.4 mm; Activity (Mus musculus [24]): 25.11%; zone of inhibition at 10 µg/mL (Pseudomonas aeruginosa [25]): 5.92 mm
Cc1occc1-c1nnc2n1NC(c1ccco1)S2 (stereo not given) | 21.6 | 4.82 | 11.3 | 12.3 | 5.41 | 17.7 | 5.33 | 8.12 | 8.04 | 14.8 | 6.67 | 15.2 | 24.1 | 5.68 | 5.21 | 13.3 | 12.3 | 14.2 | 15.18 | 10.7 | inhibition in vivo at 20 mg/kg (Rattus norvegicus [21]): 25.9%; inhibition in vivo at 20 mg/kg (Rattus norvegicus [22]): 16.4%; zone of inhibition at 20 µg/mL (Candida albicans [23]): 11 mm; Activity (Mus musculus [24]): 26.14%; zone of inhibition at 10 µg/mL (Pseudomonas aeruginosa [25]): 6.67 mm
